Screening results deposited in PubChem by several laboratories.
Only some compounds are listed: those with a hit (about 2.1% of all), similar ones and a draw of the others.
bCat nuc transl: modulators of beta-catenin nuclear translocation; HeLa beta-catenin nuclear translocation, immunofluorescence imaging; hit rate 0.3% among 190,000; AID 1665; nuclear translocation activity, % at 5 µM;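 active means nuclear translocation activity above 50% at 5 µM, with a well cell count of 50 or more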;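 further: per-cell ratio of nuclear to cytoplasmic median beta-catenin stain intensity; plate controls were DMSO negative control for no effect and GSK-3 inhibitor IX positive control for full effect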
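Test system: human HeLa cells, native beta-catenin. Compound dosing: 5 µM primary single dose, 0.1% DMSO, 0.02–20 µM confirmation series. Incubation: compound exposure 24 h at 37°C. Detection: beta-catenin immunostaining with DAPI counterstain, 20x imaging, 6 fields/well. Read-out basis: Nuclear/cytoplasmic beta-catenin signal ratio, % activation.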
IEC-6 tox: kills IEC-6 intestinal cells in KLF5 counter-screen | inhibition, % at 5 µM | AID 1825 | hit rate 0.78% among 290,000 | IEC-6 cytotoxicity, luminescence viability; in the data active means inhibition above about 22%;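 further: 0% = plate median of test compound wells and 100% = cytotoxic reference compound wells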
MT stabilize HCS: microtubule stabilizers in HeLa cells; HeLa tubulin immunostaining HCS, 24 h; share of cells brighter than vehicle mean+2SD; % tubulin-high responders, % at 10 µM; hit rate 0.83% among 200,000; AID 2205;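 active means plate Z-score above 3 for both tubulin-high and condensed-nucleus cell shares, with cell loss under 80%, at 10 µM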;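 further: anti alpha tubulin signal scored within the nucleus-defined area of each cell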
KLF5 inh: suppresses KLF5 promoter-driven expression; DLD-1 KLF5 promoter-luciferase reporter, luminescence; hit rate 0.23% among 290,000; AID 1700; inhibition, % at 5 µM;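 active means inhibition above a per-plate limit of that plate's mean compound inhibition plus 3 SD, cut at about 60% in these data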;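 further: 0% = DMSO wells and 100% = LY294002 at 200 µM; higher means less KLF5 promoter-driven luciferase light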
Ba/F3 V617F tox: reduce viability of Ba/F3 cells dependent on JAK2V617F; Ba/F3 EpoR-JAK2V617F viability, ATP luminescence; inhibition, % at 5.6 µM; hit rate 1.1% among 220,000; AID 1446;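 active means inhibition above the campaign mean plus 3 SD over all tested compounds, cut at about 24% in these data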;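 further: cytokine-independent growth of Ba/F3 cells driven by EpoR plus mutant JAK2; 0% = DMSO-treated cells and 100% = JAK inhibitor I control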
BaF3 tox: reduces parental Ba/F3 cell viability, JAK2V617F counter-screen; inhibition, % at 5.6 µM; hit rate 1.1% among 220,000; AID 1486; CellTiter-Glo ATP luminescence;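 active means inhibition above a per-campaign cutoff, the mean inhibition of all tested compounds plus 3 SD, cut at about 27% in these data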;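 further: 0% = DMSO wells and 100% = JAK Inhibitor I control wells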
Numbers without * were called inactive; . = no result shown.

SMILES	bCat nuc transl	IEC-6 tox	MT stabilize HCS	KLF5 inh	Ba/F3 V617F tox	BaF3 tox
CCCCCn1ccc(=N)cc1	2	-5	3	-15	67*	62*
Cc1ccc(CSc2nccc(-c3c(C)nc4ccccn34)n2)cc1	55*	-4	.	-42	-3	-1
O=C(NCC(c1cccs1)N1CCOCC1)c1ccc(Br)o1 (configuration not stated)	1	0	22*	-29	-1	7
COc1ccccc1CNC(=S)NCc1ccc(F)cc1	.	-2	.	-31	.	.
CCn1cc(/C=N/NC(=O)c2cc3c(ccc4ccccc43)o2)c2ccccc21	-2	-1	41*	-9	-5	1
Cc1ccc(NC(=O)CN(C)C(=O)c2n[nH]c(=O)c3ccccc23)cc1	-1	-1	2	-21	1	4
CC(C)(C)c1ccc(Oc2ccc(NC(=O)c3ccco3)cn2)cc1	0	13	.	-32	80*	72*
CCCOc1ccc(CCCN=C(N)N)cc1Cl	4	10	.	-2	25*	46*
COc1ccc(NCC(=O)n2c(C)c(C)c3ccccc32)cc1	41	0	20*	-59	-3	1
Cc1cccc(C)c1NC(=O)CN1C(=O)N(C)Cc2ccccc21	-3	-5	5	-10	1	4
COc1ccc2c(-c3ccccc3)cc(SC(C)C(N)=O)nc2c1 (configuration not stated)	-3	20	2	-9	-2	0
O=C(CSc1nncs1)Nc1ccc(S(=O)(=O)N2CCCC2)cc1	-4	-1	2	-9	-1	7
COc1ccc(N(C(=O)c2ccco2)S(=O)(=O)c2cc(Cl)c(Cl)cc2Cl)cc1	.	1	33*	-16	5	7
O=C(NNC(=O)C1C2CCC(C2)C1C(=O)O)c1cccc(Cl)c1 (configuration not stated)	0	7	2	-6	1	6
COc1cccc(OCc2nc3ncc(Br)cc3[nH]2)c1	1	5	36*	-1	-1	10
COc1ccc(N2C(=O)CCC(C(=O)N3CCC(C(N)=O)CC3)C2c2ccc(F)cc2)cc1 (configuration not stated)	-2	3	4	-13	2	69*
Cc1nc(NC(C)c2ccccc2)c2oc3ccccc3c2n1 (configuration not stated)	4	3	2	-9	2	35*
Cc1ccc(NC(=O)Cc2sc(C)nc2-c2ccc(C)cc2)cc1	1	2	5	6	21	39*
COc1cc(/C=N/n2cnc3scc(-c4cccs4)c3c2=O)cc(OC)c1OC	2	-5	30*	-2	0	4
COc1ccc(C(=O)c2ccc([N+](=O)[O-])cc2Cl)cc1	-1	-6	2	-33	-8	4
Cc1ccc(CN2CCN(/N=C/c3ccc(C(=O)O)cc3)CC2)c(C)c1	0	7	3	-4	8	53*
CCC(C)(C)n1nnnc1CN1CCC(c2nc3ccc(C)cc3[nH]2)CC1	-1	11	1	-44	-4	3
CC(C)c1ccc(S(=O)(=O)/N=C2/C=C(Sc3ncn[nH]3)C(=O)c3ccccc32)cc1	0	39*	4	13	54*	74*
COc1ccc(NC(C)=O)cc1NC(=O)CSc1nc2ncccc2[nH]1	-4	6	2	8	7	0
CN(C)c1ccc(C2/C(=C(/O)c3ccccc3)C(=O)C(=O)N2CCCC(=O)O)cc1 (configuration not stated)	0	-4	.	3	-1	-7
SMILES	bCat nuc transl	IEC-6 tox	MT stabilize HCS	KLF5 inh	Ba/F3 V617F tox	BaF3 tox
CNC(=O)CN(c1cc(OCCOC)c(Cl)cc1Cl)S(=O)(=O)c1ccc(OC)cc1	-2	8	16*	-20	-2	6
Cn1c(=O)c2c(O)c(C=NCc3ccccc3)c(=O)n(C)c2n(C)c1=O	-2	1	.	-13	-3	-4
N#Cc1ccc(/C=N/NC(=O)c2cc(-c3cccs3)nc3ccccc23)cc1	116*	8	17*	8	-3	3
NC(=O)c1ccc(N2CCN(S(=O)(=O)c3ccccc3)CC2)c([N+](=O)[O-])c1	3	11	2	-28	36*	38*
Fc1ccc(-c2cn(-c3ccccc3)c3[n+]2CCS3)cc1	0	0	.	-7	55*	60*
c1ccc(CCn2c(C3CC3)nc3ccccc32)cc1	.	1	1	-20	4	9
Cc1ccc(C#CC[N+](C)(C)CC#Cc2ccccc2)cc1	0	2	3	0	85*	68*
COc1ccc(/C=N/n2cnc3scc(-c4cccs4)c3c2=O)cc1OC	.	-10	3	2	3	3
CC(C)CNC(=O)c1c(F)c(F)c(F)c(F)c1F	-1	-6	3	-3	11	74*
COc1ccc(CNC(=O)CC2Sc3ccccc3NC2=O)cc1 (configuration not stated)	1	-2	4	0	2	11
COc1ccccc1Nc1nc(-c2ccc3c(c2)NC(=O)CO3)cs1	0	4	24*	-3	0	2
CSc1nnc(-c2sc3cc(C(F)(F)F)cnc3c2-c2ccccc2)n1C	.	10	40*	23	1	7
CC(/C=N/NC(=O)c1cc(C(C)(C)C)[nH]n1)=C\c1ccccc1	-1	0	21	-53	-3	-1
CCOc1ccc(OCC)c(NC(=O)CN2CCN(c3cccc(C)c3)C(C)C2)c1 (configuration not stated)	0	-3	43*	-15	2	7
CS(=O)(=O)N(CC(=O)Nc1ccc(F)c(F)c1)c1cccc([N+](=O)[O-])c1	0	4	5	-23	6	13
O=C(CSc1nnc(CNC(=O)c2cccs2)o1)Nc1ccccc1F	.	-7	.	-41	.	.
CN1CCN(C(=O)C(N)Cc2ccccc2)CC1 (configuration not stated)	-1	-7	3	-30	-3	9
COc1ccc(/C=N/NC(=O)c2c(C)nc3ccc(Br)cn23)cc1OC	-1	4	.	15	-2	-1
COc1ccccc1CCNC(=O)c1ccc2nc[nH]c2c1	.	-11	.	-5	.	.
CC1(C)CC(N2CCCC2)=CC(=[N+]2CCCCCC2)C1	-2	30*	2	1	99*	71*
COc1cc2c(cc1OC)C(C)N(C(=O)CCNC(=O)c1ccccc1)CC2 (configuration not stated)	.	-2	.	-19	.	.
CCCCC(=O)NC(c1ccccc1Cl)c1ccc2cccnc2c1O (configuration not stated)	.	19	.	71*	.	.
O=C(Nc1nnc(-c2ccc3c(c2)CCCC3)o1)c1ccc(Cl)cc1Cl	0	-2	7	-22	3	9
O=C(N/N=C/c1cccnc1)c1sc2ccccc2c1Cl	.	-12	.	-38	.	.
CC(C)C(=O)Nc1cccc(-c2cnc3ccccc3n2)c1	.	1	1	-86	2	8
O=C(C1CCCN(c2ncnc3c2nc2n3CCCCC2)C1)N1CCN(c2ccccc2F)CC1 (configuration not stated)	.	2	.	-58	.	.
